For one test, the target named is T1, Steroid 17-alpha-hydroxylase/17,20 lyase (Homo sapiens, UniProt P05093).
T1 sequence (P05093 whole entry): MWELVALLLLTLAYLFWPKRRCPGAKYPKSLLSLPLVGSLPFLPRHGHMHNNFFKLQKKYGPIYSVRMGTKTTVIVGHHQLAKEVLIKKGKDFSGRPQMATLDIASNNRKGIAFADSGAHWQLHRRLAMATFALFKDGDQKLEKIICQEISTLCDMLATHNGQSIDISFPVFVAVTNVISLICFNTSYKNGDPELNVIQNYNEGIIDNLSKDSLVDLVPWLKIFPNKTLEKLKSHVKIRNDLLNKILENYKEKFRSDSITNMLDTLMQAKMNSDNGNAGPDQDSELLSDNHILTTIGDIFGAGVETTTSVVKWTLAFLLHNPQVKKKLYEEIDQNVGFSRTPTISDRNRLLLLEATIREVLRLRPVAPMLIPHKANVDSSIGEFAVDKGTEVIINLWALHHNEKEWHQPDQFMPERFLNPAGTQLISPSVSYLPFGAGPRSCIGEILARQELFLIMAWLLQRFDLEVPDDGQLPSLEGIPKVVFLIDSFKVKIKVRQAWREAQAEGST
Briefly: Inhibition of human testicular steroid 17-alpha-hydroxylase.
Details: not given; call rule not given here
The method, boiled down: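 Human testicular microsomes (from orchidectomy testes, stored −70 °C, diluted in 0.1 M phosphate buffer; ca. 90 μg protein) incubated with [7-³H]pregnenolone (400 nM), NADPH-generating system and four to five inhibitor concentrations, pH 7.4, under oxygen, 5 min, 34 °C. Reverse-phase HPLC with radioactivity counting; hydroxylase activity from conversion to 17α-hydroxypregnenolone plus DHEA. IC50 by nonlinear regression; duplicates, repeated at least once.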
As to `C/C(=N\N(C)C)C1CCC2C3CC=C4C[C@@H](O)CC[C@]4(C)C3CC[C@]12C` (stereo partly specified), the IC50 (commonly the concentration that inhibits the measured activity by half) is “No inhibition”.
On the same count and under the same terms, the value for `C#C[C@]1(O)CCC2C3CCC4=CC(=O)CC[C@]4(C)C3CC[C@@]21C` (stereo partly specified) was “No inhibition”.

Still in this test, the particulars now being: read-out: IC50.
Consider `CC(O)C1CCC2C3CC=C4C[C@@H](O)CC[C@]4(C)C3CC[C@]12C` (stereo partly specified), for which the IC50 is 720 nM.
Still for that read-out and setting: the value for `C[C@@H](C#N)C1CCC2C3CCC4=CC(=O)CC[C@]4(C)C3CC[C@@]21C` (stereo partly specified) was 1100 nM; that for `CC(=O)C1=CCC2C3CC=C4C[C@@H](O)CC[C@]4(C)C3CC[C@]12C` (stereo partly specified) was 510 nM; that for `C/C(C#N)=C1/CCC2C3CCC4=CC(=O)CC[C@]4(C)C3CC[C@]12C` (stereo partly specified) was 1220 nM.
Same read-out and setting: with `C[C@@H](O)C1CCC2C3CC=C4C[C@@H](O)CC[C@]4(C)C3CC[C@@]21C` (stereo partly specified) the figure was 180 nM.
On the same count and under the same terms, the value for `C[C@H](N)[C@H]1CC[C@H]2[C@@H]3CC=C4C[C@@H](O)CC[C@]4(C)[C@H]3CC[C@]12C` was 89800 nM; that for `C[C@]12CCC3C(CC=C4C[C@@H](O)CC[C@@]43C)C1CCC2[C@]1(C)CO1` (stereo partly specified) was 730 nM; that for `C#CC1CCC2C3CC=C4C[C@@H](O)CC[C@]4(C)C3CC[C@]12C` (stereo partly specified) was 3560 nM.
With `C[C@@H](/C=N/O)[C@H]1CC[C@H]2[C@@H]3CCC4=CC(=O)CC[C@]4(C)[C@H]3CC[C@]12C`, the IC50 is 5980 nM.
Same read-out and setting: the value for `C[C@@H](N)[C@H]1CC[C@H]2[C@@H]3CC=C4C[C@@H](O)CC[C@]4(C)[C@H]3CC[C@]12C` was 9800 nM; that for `C/C(=N\N)[C@H]1CC[C@H]2[C@@H]3CC=C4C[C@@H](O)CC[C@]4(C)[C@H]3CC[C@]12C` was 9980 nM; that for `C[C@@H](O)C1CCC2C3CCC4=CC(=O)CC[C@]4(C)C3CC[C@@]21C` (stereo partly specified) was 490 nM.
As to `C[C@@H](O)[C@H]1CC[C@H]2[C@@H]3CCC4=CC(=O)CC[C@]4(C)[C@H]3CC[C@]12C`, the concentration for half-maximal inhibition (IC50) turned out to be 2840 nM.
As for `C/C(=N/O)C1=CCC2C3CC=C4C[C@@H](O)CC[C@]4(C)C3CC[C@]12C` (stereo partly specified), the IC50 came out at 16 nM.
The same measure, in the same setting: with `CC(=O)C1=CCC2C3CCC4=CC(=O)CC[C@]4(C)C3CC[C@]12C` (stereo partly specified) the figure was 1770 nM; with `C/C(=N\N(C)C)C1=CCC2C3CC=C4C[C@@H](O)CC[C@]4(C)C3CC[C@]12C` (stereo partly specified), 43700 nM.
On the same count and under the same terms, the value for `C/C(=N/O)C1CCC2C3CC=C4C[C@@H](O)CC[C@]4(C)C3CC[C@]12C` (stereo partly specified) was 530 nM.
The same measure, in the same setting: the value for `C=CC1CCC2C3CC=C4C[C@@H](O)CC[C@]4(C)C3CC[C@]12C` (stereo partly specified) was 2880 nM; that for `C[C@]12CC[C@H](O)CC1=CCC1C2CC[C@]2(C)/C(=N/O)CCC12` (stereo partly specified) was 13500 nM.
On to `CN(C=O)C1CCC2C3CCC4=CC(=O)CC[C@]4(C)C3CC[C@@]21C` (stereo partly specified), for which the IC50 came to 800 nM.
Still for that read-out and setting: with `C[C@@H](C=O)C1CCC2C3CCC4=CC(=O)CC[C@]4(C)C3CC[C@@]21C` (stereo partly specified) the figure was 230 nM; with `C[C@]12CC[C@H](O)CC1=CCC1C2CC[C@]2(C)/C(=N/N)CCC12` (stereo partly specified), 6480 nM.

The target in a further test is T1, Steroid 17-alpha-hydroxylase/17,20 lyase. As to the kind of experiment: Inhibition of human testicular C17,20-lyase, cytochrome P450 17A1; No inhibition.
Details: not given
In the case of `C/C(=N\N(C)C)C1CCC2C3CC=C4C[C@@H](O)CC[C@]4(C)C3CC[C@]12C` (stereo partly specified), the IC50 result is given as “Not Active”.
Still for that read-out and setting: with `C#C[C@]1(O)CCC2C3CCC4=CC(=O)CC[C@]4(C)C3CC[C@@]21C` (stereo partly specified) the entry was “Not Active”.

The values are drawn from ChEMBL document CHEMBL1129373, “Synthesis and evaluation of pregnane derivatives as inhibitors of human testicular 17 alpha-hydroxylase/C17,20-lyase” (J Med Chem, 1996).
